Experimental data from ChEMBL document CHEMBL1649120, “Differential effects of inhibiting chitin and 1,3-{beta}-D-glucan synthesis in ras and calcineurin mutants of Aspergillus fumigatus” (2009).
The source made the active and inactive calls. The calls are words filed in the database; no cut-off is given here. *1 amine or outer side, *2 acyl side, *3 side chain or, on linkers, in order; H or OH if unused. Where a SMILES comes first, the peptide text is derived from it. Bridges are numbered along the chain shown (N, C = ends). [ ]: non-standard residue; d: D form. The star is where a group is joined. hTyr(3S-OH,4S-OH,3'-OSO3H) = N[C@H](C(=O)O)[C@H](O)[C@@H](O)c1ccc(O)c(OS(=O)(=O)O)c1; pTerphenylCO(4''-OnC5H11) = CCCCCOc1ccc(-c2ccc(-c3ccc(C(=O)*)cc3)cc2)cc1; Orn(4R-OH,5R-OH) = O=C([C@H](C[C@@H](O)[C@@H](O)N[*:3])N[*:1])[*:2]; hTyr(3S-OH,4S-OH) = N[C@H](C(=O)O)[C@H](O)[C@@H](O)c1ccc(O)cc1; Pro(3S-OH,4S-Me) = C[C@H]1CN[C@H](C(=O)O)[C@H]1O; X1 = CCCCCOc1ccc(-c2cc(-c3ccc(C(=O)*)cc3)no2)cc1; Gln(3R-OH) = NC(=O)C[C@@H](O)[C@H](N)C(=O)O; Hyp = O=C(O)[C@@H]1C[C@@H](O)CN1

Key:
Aspergillus fumigatus [1] = experiment: Antifungal activity against Aspergillus fumigatus H237 expressing rasA gene assessed as abnormal hyphal growth by CLSI method; assay type: functional; settings: read-out: MEC
Outline: (§1)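 MEC by CLSI broth microdilution in RPMI 1640. Conidia were incubated with or without drug for 48 h at 37°C, in triplicate.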

Aspergillus fumigatus [2] = experiment: Antifungal activity against Aspergillus fumigatus Af293 expressing cnaA gene assessed as abnormal hyphal growth by CLSI method; assay type: functional; settings: read-out: MEC; outline: as §1
Aspergillus fumigatus [3] = experiment: Antifungal activity against crzA deficient Aspergillus fumigatus Af293 assessed as abnormal hyphal growth by CLSI method; assay type: functional; settings: read-out: MEC; outline: as §1
Aspergillus fumigatus [4] = experiment: Antifungal activity against Aspergillus fumigatus Af293 assessed as abnormal hyphal growth by CLSI method; assay type: functional; settings: read-out: MEC; outline: as §1
Aspergillus fumigatus [5] = experiment: Antifungal activity against cnaA deficient Aspergillus fumigatus Af293 assessed as inhibition of hyphal growth at germling stage at 1 ug/ml by CLSI method; assay type: functional, organism-based
Outline: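 Conidia were grown as for CLSI susceptibility testing in RPMI 1640 with or without echinocandin (1 μg/ml) for 48 h at 37°C. Hyphal morphology was then examined by bright-field microscopy.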

Aspergillus fumigatus [6] = experiment: Antifungal activity against Aspergillus fumigatus Af293 expressing crzA gene assessed as abnormal hyphal growth by CLSI method; assay type: functional; settings: read-out: MEC; outline: as §1
Aspergillus fumigatus [7] = experiment: Antifungal activity against rasA deficient Aspergillus fumigatus H237 assessed as abnormal hyphal growth by CLSI method; assay type: functional; settings: read-out: MEC; outline: as §1
Aspergillus fumigatus [8] = experiment: Antifungal activity against Aspergillus fumigatus H237 assessed as abnormal hyphal growth by CLSI method; assay type: functional; settings: read-out: MEC; outline: as §1
Aspergillus fumigatus [9] = experiment: Antifungal activity against cnaA deficient Aspergillus fumigatus Af293 assessed as abnormal hyphal growth by CLSI method; assay type: functional; settings: read-out: MEC; outline: as §1
Aspergillus fumigatus [10] = experiment: Antifungal activity against Aspergillus fumigatus H237 expressing dominant-active rasA gene assessed as abnormal hyphal growth by CLSI method; assay type: functional; settings: read-out: MEC; outline: as §1
Aspergillus fumigatus [11] = experiment: Antifungal activity against Aspergillus fumigatus Af293 expressing crzA gene assessed as FICI in combination with caspofungin
Aspergillus fumigatus [12] = experiment: Antifungal activity against rasA deficient Aspergillus fumigatus H237 assessed as increase in chitin cell wall content at 16 ug/ml after 48 hrs; assay type: functional, organism-based
Outline: (§2)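 Nikkomycin Z dose series from 0 to 16 μg/ml, added to cultures of 10⁶ conidia/ml in RPMI 1640 for 48 h at 37°C, 250 rpm. Chitin was assayed on 5 mg of lyophilized mycelium by KOH hydrolysis at 130°C, then MBTH colorimetry at A650 against a glucosamine standard. Output is glucosamine equivalents (μg/ml), from biological triplicate.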

Aspergillus fumigatus [13] = experiment: Antifungal activity against Aspergillus fumigatus H237 expressing dominant-active rasA gene assessed as FICI in combination with caspofungin
Aspergillus fumigatus [14] = experiment: Antifungal activity against Aspergillus fumigatus Af293 assessed as decrease in 1, 3-beta-D-glucan cell wall content at 1 ug/ml after 48 hrs by aniline blue assay; assay type: functional, organism-based
Outline: (§3)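 10⁶ conidia/ml were grown in RPMI 1640 with or without drug for 48 h at 37°C, 250 rpm. Hyphae were washed in 0.1 M NaOH and lyophilized. 5 mg was taken into 1 M NaOH, sonicated and heated at 52°C for 30 min. Aniline blue mix (pH 9.5) was added for 30 min at 52°C. Fluorescence was read at ex 405/em 460 nm against a curdlan standard curve. Results are % change in RFU/mg versus untreated wild type, from five independent experiments.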

Aspergillus fumigatus [15] = experiment: Antifungal activity against Aspergillus fumigatus H237 assessed as decrease in 1, 3-beta-D-glucan cell wall content at 1 ug/ml after 48 hrs by aniline blue assay; assay type: functional, organism-based; outline: as §3
Aspergillus fumigatus [16] = experiment: Antifungal activity against cnaA deficient Aspergillus fumigatus Af293 assessed as FICI in combination with caspofungin
Aspergillus fumigatus [17] = experiment: Antifungal activity against rasA deficient Aspergillus fumigatus H237 assessed as FICI in combination with caspofungin
Candida albicans = experiment: Antifungal activity against Candida albicans SC5314 assessed as decrease in chitin cell wall content at 4 ug/ml after 48 hrs; assay type: functional, organism-based
Aspergillus fumigatus [18] = experiment: Antifungal activity against cnaA deficient Aspergillus fumigatus Af293 assessed as increase in chitin cell wall content at 1 to 16 ug/ml after 48 hrs; assay type: functional, organism-based; outline: as §2
Aspergillus fumigatus [19] = experiment: Antifungal activity against rasA deficient Aspergillus fumigatus H237 assessed as decrease in 1, 3-beta-D-glucan cell wall content at 1 ug/ml by aniline blue assay; assay type: functional, organism-based; outline: as §3
Aspergillus fumigatus [20] = experiment: Antifungal activity against crzA deficient Aspergillus fumigatus Af293 assessed as decrease in 1, 3-beta-D-glucan cell wall content at 1 ug/ml by aniline blue assay; assay type: functional, organism-based; outline: as §3
Aspergillus fumigatus [21] = experiment: Antifungal activity against crzA deficient Aspergillus fumigatus Af293 assessed as FICI in combination with caspofungin
Aspergillus fumigatus [22] = experiment: Antifungal activity against Aspergillus fumigatus H237 expressing dominant-active rasA assessed as decrease in 1, 3-beta-D-glucan cell wall content at 1 ug/ml after 48 hrs by aniline blue assay; assay type: functional, organism-based; outline: as §3
Aspergillus fumigatus [23] = experiment: Antifungal activity against Aspergillus fumigatus H237 expressing dominant-active rasA assessed as increase in chitin cell wall content at 16 ug/ml after 48 hrs; assay type: functional, organism-based; outline: as §2
Aspergillus fumigatus [24] = experiment: Antifungal activity against cnaA deficient Aspergillus fumigatus Af293 assessed as increase in chitin cell wall content at 16 ug/ml after 48 hrs; assay type: functional, organism-based; outline: as §2
Aspergillus fumigatus [25] = experiment: Antifungal activity against Aspergillus fumigatus Af293 assessed as FICI in combination with caspofungin
Aspergillus fumigatus [26] = experiment: Antifungal activity against Aspergillus fumigatus H237 expressing rasA gene assessed as FICI in combination with caspofungin
Aspergillus fumigatus [27] = experiment: Antifungal activity against Aspergillus fumigatus H237 assessed as FICI in combination with caspofungin
Aspergillus fumigatus [28] = experiment: Antifungal activity against cnaA deficient Aspergillus fumigatus Af293 assessed as decrease in 1, 3-beta-D-glucan cell wall content at 1 ug/ml by aniline blue assay; assay type: functional, organism-based; outline: as §3
Aspergillus fumigatus [29] = experiment: Antifungal activity against rasA deficient Aspergillus fumigatus H237 assessed as increase in chitin cell wall content at 1 to 16 ug/ml after 48 hrs; assay type: functional, organism-based; outline: as §2
Aspergillus fumigatus [30] = experiment: Antifungal activity against crzA deficient Aspergillus fumigatus Af293 assessed as increase in chitin cell wall content at 1 to 16 ug/ml after 48 hrs; assay type: functional, organism-based; outline: as §2
Aspergillus fumigatus [31] = experiment: Antifungal activity against Aspergillus fumigatus H237 expressing dominant-active rasA assessed as increase in chitin cell wall content at 1 to 16 ug/ml after 48 hrs; assay type: functional, organism-based; outline: as §2
Aspergillus fumigatus [32] = experiment: Antifungal activity against Aspergillus fumigatus Af293 expressing cnaA gene assessed as FICI in combination with caspofungin
Aspergillus fumigatus [33] = experiment: Antifungal activity against crzA deficient Aspergillus fumigatus Af293 assessed as increase in chitin cell wall content at 16 ug/ml after 48 hrs; assay type: functional, organism-based; outline: as §2

## CCCCCOc1ccc(-c2ccc(-c3ccc(C(=O)N[C@H]4C[C@@H](O)[C@@H](O)NC(=O)[C@@H]5[C@@H](O)[C@@H](C)CN5C(=O)[C@H]([C@@H](C)O)NC(=O)[C@H]([C@H](O)[C@@H](O)c5ccc(O)cc5)NC(=O)[C@@H]5C[C@@H](O)CN5C(=O)[C@H]([C@@H](C)O)NC4=O)cc3)cc2)cc1 [ANIDULAFUNGIN] ({pTerphenylCO(4''-OnC5H11)}-[Orn(4R-OH,5R-OH)]T[Hyp][hTyr(3S-OH,4S-OH)]T[Pro(3S-OH,4S-Me)]; lactam 1-C)
Aspergillus fumigatus [1]
  minimal effective concentration: 0.125 µg/mL
Aspergillus fumigatus [2]
  minimal effective concentration: 0.0625 µg/mL
Aspergillus fumigatus [3]
  minimal effective concentration: 0.0156 µg/mL
Aspergillus fumigatus [4]
  minimal effective concentration: 0.0625 µg/mL
Aspergillus fumigatus [5]
  Activity: Active
Aspergillus fumigatus [6]
  minimal effective concentration: 0.125 µg/mL
Aspergillus fumigatus [7]
  minimal effective concentration: 2 µg/mL
Aspergillus fumigatus [8]
  minimal effective concentration: 0.0625 µg/mL
Aspergillus fumigatus [9]
  minimal effective concentration: 0.0039 µg/mL
Aspergillus fumigatus [10]
  minimal effective concentration: 0.0156 µg/mL

## CCCCCOc1ccc(-c2cc(-c3ccc(C(=O)N[C@H]4C[C@@H](O)[C@@H](O)NC(=O)[C@@H]5[C@@H](O)[C@@H](C)CN5C(=O)[C@H]([C@H](O)CC(N)=O)NC(=O)[C@H]([C@H](O)[C@@H](O)c5ccc(O)c(OS(=O)(=O)O)c5)NC(=O)[C@@H]5C[C@@H](O)CN5C(=O)[C@H]([C@@H](C)O)NC4=O)cc3)no2)cc1 [MICAFUNGIN] (X1-[Orn(4R-OH,5R-OH)]T[Hyp][hTyr(3S-OH,4S-OH,3'-OSO3H)][Gln(3R-OH)][Pro(3S-OH,4S-Me)]; lactam 1-C)
Aspergillus fumigatus [1]
  minimal effective concentration: 0.125 µg/mL
Aspergillus fumigatus [2]
  minimal effective concentration: 0.125 µg/mL
Aspergillus fumigatus [3]
  minimal effective concentration: 0.0312 µg/mL
Aspergillus fumigatus [4]
  minimal effective concentration: 0.125 µg/mL
Aspergillus fumigatus [5]
  Activity: Active
Aspergillus fumigatus [6]
  minimal effective concentration: 0.0625 µg/mL
Aspergillus fumigatus [7]
  minimal effective concentration: > 4 µg/mL
Aspergillus fumigatus [8]
  minimal effective concentration: 0.125 µg/mL
Aspergillus fumigatus [9]
  minimal effective concentration: 0.0039 µg/mL
Aspergillus fumigatus [10]
  minimal effective concentration: 0.0156 µg/mL

## C[C@@H]([C@H](N)C(=O)N[C@H](C(=O)O)[C@H]1O[C@@H](n2ccc(=O)[nH]c2=O)[C@H](O)[C@@H]1O)[C@H](O)c1ccc(O)cn1 [NIKKOMYCIN]
Aspergillus fumigatus [1]
  minimal effective concentration: 2 µg/mL
Aspergillus fumigatus [2]
  minimal effective concentration: 2 µg/mL
Aspergillus fumigatus [3]
  minimal effective concentration: 0.5 µg/mL
Aspergillus fumigatus [11]
  fractional inhibitory concentration index (FICI): 0.16
Aspergillus fumigatus [12]
  Activity: inactive
Aspergillus fumigatus [13]
  fractional inhibitory concentration index (FICI): 0.5
Aspergillus fumigatus [14]
  Activity: Active
Aspergillus fumigatus [15]
  Activity: Active
Aspergillus fumigatus [16]
  fractional inhibitory concentration index (FICI): 0.19
Aspergillus fumigatus [17]
  fractional inhibitory concentration index (FICI): 0.03
Candida albicans
  Activity: Active
Aspergillus fumigatus [4]
  minimal effective concentration: 2 µg/mL
Aspergillus fumigatus [18]
  Activity: inactive
Aspergillus fumigatus [19]
  Activity: inactive
Aspergillus fumigatus [20]
  Activity: inactive
Aspergillus fumigatus [21]
  fractional inhibitory concentration index (FICI): 0.13
Aspergillus fumigatus [22]
  Activity: inactive
Aspergillus fumigatus [23]
  Activity: inactive
Aspergillus fumigatus [6]
  minimal effective concentration: 4 µg/mL
Aspergillus fumigatus [24]
  Activity: inactive
Aspergillus fumigatus [25]
  fractional inhibitory concentration index (FICI): 0.09
Aspergillus fumigatus [7]
  minimal effective concentration: 0.5 µg/mL
Aspergillus fumigatus [26]
  fractional inhibitory concentration index (FICI): 0.09
Aspergillus fumigatus [8]
  minimal effective concentration: 4 µg/mL
Aspergillus fumigatus [9]
  minimal effective concentration: 0.125 µg/mL
Aspergillus fumigatus [27]
  fractional inhibitory concentration index (FICI): 0.16
Aspergillus fumigatus [28]
  Activity: inactive
Aspergillus fumigatus [29]
  Activity: inactive
Aspergillus fumigatus [30]
  Activity: inactive
Aspergillus fumigatus [10]
  minimal effective concentration: 4 µg/mL
Aspergillus fumigatus [31]
  Activity: inactive
Aspergillus fumigatus [32]
  fractional inhibitory concentration index (FICI): 0.09
Aspergillus fumigatus [33]
  Activity: inactive

## C=CC[C@@H]1/C=C(\C)C[C@H](C)C[C@H](OC)[C@H]2O[C@@](O)(C(=O)C(=O)N3CCCC[C@H]3C(=O)O[C@H](/C(C)=C/[C@@H]3CC[C@@H](O)[C@H](OC)C3)[C@H](C)[C@@H](O)CC1=O)[C@H](C)C[C@@H]2OC [TACROLIMUS ANHYDROUS]
Aspergillus fumigatus [1]
  minimal effective concentration: 0.02 µg/mL
Aspergillus fumigatus [2]
  minimal effective concentration: 0.02 µg/mL
Aspergillus fumigatus [3]
  minimal effective concentration: 0.01 µg/mL
Aspergillus fumigatus [4]
  minimal effective concentration: 0.02 µg/mL
Aspergillus fumigatus [6]
  minimal effective concentration: 0.02 µg/mL
Aspergillus fumigatus [7]
  minimal effective concentration: 0.001 µg/mL
Aspergillus fumigatus [8]
  minimal effective concentration: 0.02 µg/mL
Aspergillus fumigatus [9]
  minimal effective concentration: > 80 µg/mL
Aspergillus fumigatus [10]
  minimal effective concentration: 0.01 µg/mL
